Source: PubChem (Columbia University Molecular Screening Center)
INS promoter act: TRM-6 insulin promoter activation; activation, % at 2 µM; actives 0.81% (n = 130,000); TRM-6 cells (human fetal islet line), insulin promoter eGFP reporter, imaging; plate-scaled: unstimulated 0, stimulated control 100;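 active means activation at 2 µM above a set limit, confirmed on inspection of the cell images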;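 further: share of cells whose green reporter signal exceeds an intensity cutoff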
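Assay system: TRM-6 human fetal islet cells, insulin promoter–eGFP reporter; Also added: 0.75 µM tamoxifen as reporter inducer; Schedule: 15 h tamoxifen pre-treatment, 48 h compound treatment at 37 °C; Signal: fixed-cell fluorescence microscopy, eGFP plus Hoechst; Read-out: percent activation from GFP-positive cell fraction; Control set: stimulated and unstimulated wells.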
Each line names hits and unclear results; the compound was inactive in the other large screens. Only a selection was taken, and hits are over-represented in it overall.

Cc1nc(NCCc2ccccc2)c2oc3ccccc3c2n1	none
O=C(Nc1nnc(-c2ccccc2Cl)o1)c1ccc(S(=O)(=O)N2CCCCCC2)cc1	INS promoter act 400
CCc1ccc2[nH]c(=O)c(CN(CCN(C)C)C(=O)Nc3ccccc3)cc2c1	none
Cc1ccc(S(=O)(=O)Nc2cc(C(C)C)c(O)cc2C)cc1	none
O=C(CNC(=O)c1cccc(F)c1)N/N=C/c1ccc([N+](=O)[O-])s1	none
CCOCc1nnc(NC(=O)c2ccco2)s1	none
Cc1nc(=O)c(-c2ccccc2)c(C)n1-c1ccc(O)cc1	none
CCOc1ccc(C(=O)N[C@H](C(=O)O)C(C)C)cc1	none
COc1cccc2c1OCC/C2=N\NC(=O)COc1ccccc1C	none
COc1ccc(NC(=O)CSc2ccc3c4c(cccc24)C(=O)c2ccccc2-3)cc1	none
Cc1cc(Cl)c(S(=O)(=O)NC(C)C)cc1OCC(N)=O	none
CCOC(=O)C1=C(N)Oc2ccc3ccccc3c2C1c1cccnc1 (stereo unspecified)	INS promoter act 564
CC1CCCCN1CCNC(=O)C1CCN(S(=O)(=O)N2CCCCC2)CC1 (stereo unspecified)	none
Cn1c(N)c(C(=O)COC(=O)CCC2CCCCC2)c(=O)n(C)c1=O	none
Cc1nn(C(C)c2n[nH]c(=S)n2-c2cccc(Cl)c2)c(C)c1[N+](=O)[O-] (stereo unspecified)	none
CC1CC(C)CN(S(=O)(=O)c2ccc(NC(=O)C3COc4ccccc4O3)cc2)C1 (stereo unspecified)	INS promoter act 925
CC(C)(C)NC(=O)c1ccc(NC(=O)C2COc3ccccc3O2)cc1 (stereo unspecified)	none
N#CCCn1c(SCC(=O)NCCc2ccc(F)cc2)nc2ccccc21	none
CCOC(=O)c1sc(NC(=O)CN2C(=O)c3cccc4cccc(c34)C2=O)nc1C	none
Cc1ccccc1CC1(CO)CCCN(C(=O)c2ccc3ncccc3c2)C1 (stereo unspecified)	INS promoter act 228
CC(=O)N1CCN(C(=S)c2ccc(N(C)C)cc2)CC1	none
COCCN(C(=O)/C=C/c1ccccc1)c1nnc(-c2cccnc2)s1	none
COc1ccc(-c2nc(C#N)c(N3CCC(C(N)=O)CC3)o2)cc1	none
CCN(CC)C(=O)CSc1nc(-c2ccco2)cc(C(F)(F)F)c1C#N	none
C/C(=N/N=C1/NC(=O)CC(C(=O)Nc2ccccc2)S1)c1cccs1 (stereo unspecified)	none
Cc1cc(C)n2cc(-c3ccc(Cl)cc3)c(C(=O)O)c2n1	none
CCN(Cc1ccccc1)C(=O)C(C)OC(=O)c1cc(S(=O)(=O)Nc2c(C)n(C)n(-c3ccccc3)c2=O)ccc1C (stereo unspecified)	none
COc1cc(CNCc2cccs2)ccc1OCC(N)=O	none
N#CCCn1ncn(-c2ccccc2)c1=S	INS promoter act 173.3
CC(=O)c1sc(NC(=O)COc2ccc(Cl)cc2Cl)nc1C	INS promoter act 290
Cc1ccc(NC2=NCCCCC2)cc1C	none
COc1ccc([N+](=O)[O-])cc1NC(=O)COC(=O)C=C(C)C	none
CC1=C(C(=O)OCCNC(=O)c2cccnc2)C(c2cccc([N+](=O)[O-])c2)C(C(=O)OCCN(C)C)=C(C)N1 (stereo unspecified)	none
COc1ccc(C(=O)c2sc3nc(-c4ccccc4)ccc3c2N)cc1	INS promoter act 207.4
O=C(N/C(=C/c1cccnc1)C(=O)N1CCOCC1)c1ccccc1Br	none
COc1cccc(CNC(=O)CSc2ccc(-c3ccncc3)nn2)c1	none
O=C(O)CCC(=O)N1CCN(c2cccc(Cl)c2)CC1	INS promoter act 467
Cc1nn(-c2ccccc2)c(C)c1/C=N/NC(=O)CSc1nnc(SCc2ccccc2Cl)s1	none
COc1ccccc1NC(=O)CSc1nnc(-c2ccco2)n1Cc1ccco1	none
O=C(COC(=O)/C=C/c1ccc(Br)o1)NCCCN1CCCC1=O	none
CC(=O)N(CCN1CCOCC1)Cc1cc2cc3c(cc2nc1Cl)OCO3	none
C=CCn1c(CCNC(=O)c2cccs2)nnc1SCC(=O)Nc1cccc(Cl)c1C	none
Oc1ccc(-c2csc(-c3ccccc3)n2)cc1O	none
CCN(CC)c1ccc(NC(=O)Nc2ccc(C(C)=O)cc2)cc1	none
Cc1nn(-c2ccccc2)c(C)c1/C=N/n1c(-c2ccc(Cl)cc2)n[nH]c1=S	none
C=CCOC(=O)C1=C(C)Nc2nnnn2C1c1ccc(OC)cc1OC (stereo unspecified)	none
CCCc1cc(=O)oc2cc(OCC(=O)Nc3cc(C)on3)ccc12	none
O=C(O)c1c[nH]c2c(C(F)(F)F)cccc2c1=O	none
COc1ccc(N(CC(=O)O)S(C)(=O)=O)cc1OC	none
Cc1cccn2c(=O)c(C=NCCO)c(NCc3ccco3)nc12	none
Cc1cccc(-c2nc(CN3CCCC(C(=O)NC4CCC(C)CC4)C3)c(C)o2)c1 (stereo unspecified)	INS promoter act 135.7
C/C(=N/NC(=O)c1sc(NS(=O)(=O)c2ccccc2)nc1C)c1ccc(F)cc1	none
Cc1c(NS(=O)(=O)N2CCCCC2)c(=O)n(-c2ccccc2)n1C	none
Cc1cc(-c2csc(NC(=O)c3ccc(C#N)cc3)n2)c(C)n1Cc1ccco1	none
Cc1cc(C)cc(NC(=O)OCCN2CCN(Cc3ccccc3)CCC2=O)c1	none
O=C(c1ccco1)N1CCN(C(c2ccc(F)cc2)c2nnnn2Cc2cccs2)CC1 (stereo unspecified)	none
S=C(c1ccc(-c2ccc(Cl)cc2)o1)N1CCCCC1	none
CCc1ccc(/C=C/c2c[nH]c3ccccc23)[n+](CC)c1	none
Cc1cc(Nc2ccccc2)n(CCO)n1	INS promoter act 543
CC(c1n[nH]c(=S)n1-c1ccc(F)cc1)N1CCCCC1 (stereo unspecified)	none
Nc1cc(=O)[nH]c(SCC(=O)Nc2ccc(Br)cc2)n1	none
O=[N+]([O-])c1ccc(N2N=C(c3ccco3)CC2c2ccccc2)cc1 (stereo unspecified)	none
c1ccc(-c2nc(-c3ccncc3)no2)cc1	none
COc1ccc(N(CC(=O)Nc2ccccc2SC)S(C)(=O)=O)cc1OC	INS promoter act 614
CCOC(=O)C1CCN(C(=O)Cc2cccs2)CC1	none
O=C(O/N=C/c1cccc([N+](=O)[O-])c1)C1CC1	INS promoter act 209.4
CCc1ccc(N2CC(C(=O)OC)CC2=O)cc1 (stereo unspecified)	none
COc1ccccc1/C=N/Nc1nccnc1Cl	none
N#Cc1ccc(C23CC4CC(CC(C4)C2)C3)[nH]c1=O	none
COc1ccccc1CNC(=S)Nc1ccc2nc(N3CCN(C)CC3)cc(C)c2c1	none
COc1cc(S(=O)(=O)NCc2ccncc2)c(OC)cc1Cl	none
Cc1ccccc1NC(=S)N(CCc1c(C)[nH]c2ccc(F)cc12)Cc1cccnc1	none
Cc1ccc(S(=O)(=O)NC2=NCN(C3CCCCC3)CN2)cc1	INS promoter act 125.0
CCN(CC)S(=O)(=O)c1ccc(C(=O)OCCN2C(=O)c3cccc4c(N5CCOCC5)ccc(c34)C2=O)cc1	none
Cc1[nH]c2ccc(F)cc2c1CCN(Cc1ccco1)C(=S)NC(C)(C)C	INS promoter act 347
CCN1CCS/C1=C/C=C/C1=[N+](CC)CCS1	INS promoter act 233.3
CC1=C(C(=O)OCc2ccccc2)C(c2cccnc2)n2nnnc2N1 (stereo unspecified)	none
COc1cc(NS(=O)(=O)c2ccc(Nc3nc(-c4ccccc4)cs3)cc2)nc(OC)n1	none
O=C(COc1ccc(S(=O)(=O)N2CCCC2)cc1Cl)NCc1ccc2c(c1)OCO2	none
COC(=O)C1=C(C)Nc2nnnn2C1c1ccccc1Cl (stereo unspecified)	none
